What was measured:
Rattus norvegicus [1] = assay: Maximum change in mean aortic blood pressure in conscious renal 2-kidney/1-clip goldblatt hypertensive rat at a dose 30 mg/kg administered orally at 8h; 3 animals tested; type: functional, Artery; conditions: route oral
Procedure, shortened: (§1)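 Male Sprague–Dawley rats made hypertensive at 4 weeks old by silver clip (0.2-mm gap) on left renal artery, contralateral kidney intact; 4–8 weeks development, cannulated (280–320 g), only mean aortic pressure >160 mmHg used. Oral dosing; 1-min running-average aortic pressure and heart rate logged every 30 min; maximum change from base line, mean ± SEM.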

Rattus norvegicus [2] = assay: Mean aortic base line blood pressure in conscious renal 2-kidney/1-clip goldblatt hypertensive rat at a dose 30 mg/kg administered orally; type: functional, Artery; conditions: route oral
[3] = target: T1, Angiotensin-converting enzyme (Rattus norvegicus, UniProt P47820); assay: Inhibition of rat Angiotensin I converting enzyme (ACE), using Hip-Gly-Gly as synthetic substrate.
T1 sequence (P47820 whole entry): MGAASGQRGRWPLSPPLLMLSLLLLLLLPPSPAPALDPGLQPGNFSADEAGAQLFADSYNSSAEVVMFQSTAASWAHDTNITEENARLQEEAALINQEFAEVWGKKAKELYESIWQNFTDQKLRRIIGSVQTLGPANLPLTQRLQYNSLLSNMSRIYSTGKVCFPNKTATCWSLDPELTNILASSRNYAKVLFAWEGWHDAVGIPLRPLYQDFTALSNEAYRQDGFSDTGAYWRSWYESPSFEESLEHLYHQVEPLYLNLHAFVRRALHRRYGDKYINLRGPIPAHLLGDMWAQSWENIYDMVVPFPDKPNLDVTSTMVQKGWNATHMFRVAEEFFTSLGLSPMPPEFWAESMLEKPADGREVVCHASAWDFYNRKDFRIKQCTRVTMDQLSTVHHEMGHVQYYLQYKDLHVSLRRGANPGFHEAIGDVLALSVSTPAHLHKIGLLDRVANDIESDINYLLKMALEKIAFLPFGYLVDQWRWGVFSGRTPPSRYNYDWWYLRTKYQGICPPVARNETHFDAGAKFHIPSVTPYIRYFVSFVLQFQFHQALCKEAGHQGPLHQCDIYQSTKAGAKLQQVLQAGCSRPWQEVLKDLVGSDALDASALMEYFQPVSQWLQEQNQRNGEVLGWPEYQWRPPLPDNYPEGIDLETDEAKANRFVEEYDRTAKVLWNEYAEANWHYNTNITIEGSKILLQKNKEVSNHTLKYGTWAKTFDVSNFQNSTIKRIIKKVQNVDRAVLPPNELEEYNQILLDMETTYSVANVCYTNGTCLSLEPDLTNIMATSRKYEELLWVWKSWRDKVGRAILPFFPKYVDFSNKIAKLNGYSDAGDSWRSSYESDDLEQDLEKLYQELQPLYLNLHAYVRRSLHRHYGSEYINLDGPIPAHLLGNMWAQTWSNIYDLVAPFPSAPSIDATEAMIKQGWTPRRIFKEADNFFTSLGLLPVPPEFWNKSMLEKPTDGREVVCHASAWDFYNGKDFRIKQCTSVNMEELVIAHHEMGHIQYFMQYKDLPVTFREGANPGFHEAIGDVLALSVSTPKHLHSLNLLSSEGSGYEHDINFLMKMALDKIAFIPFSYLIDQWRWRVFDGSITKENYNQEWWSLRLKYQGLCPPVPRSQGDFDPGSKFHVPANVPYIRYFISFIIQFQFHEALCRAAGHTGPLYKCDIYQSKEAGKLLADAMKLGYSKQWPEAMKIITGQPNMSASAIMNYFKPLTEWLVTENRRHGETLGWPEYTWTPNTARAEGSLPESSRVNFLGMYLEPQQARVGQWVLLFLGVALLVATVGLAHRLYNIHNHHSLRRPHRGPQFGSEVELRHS
Procedure, shortened: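 Radioassay of converting-enzyme activity with Hip-Gly-Gly as substrate; compounds dissolved at 2–5 mg/mL in Me2SO, then diluted to test concentrations in pH 8 buffer (0.05 M Hepes, 0.1 M NaCl, 0.6 M Na2SO4).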

Rattus norvegicus [4] = assay: Maximum change in mean aortic blood pressure in conscious renal 2-kidney/1-clip goldblatt hypertensive rat at a dose 1.0 mg/kg administered orally at 3 hr; 4 animals tested; type: functional, Artery; conditions: route oral
Procedure, shortened: (§2)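 Male Sprague–Dawley rats, 4 weeks old, given a silver clip (0.2-mm gap) on the left renal artery with the other kidney intact. Hypertension developed over 4–8 weeks, then rats (280–320 g) were aortic-cannulated; only those with mean pressure >160 mmHg were used. Oral dosing. One-minute running averages were logged every 30 min. Results are mean ± 1 SEM, from 3–5 rats.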

Rattus norvegicus [5] = assay: Mean aortic base line blood pressure in conscious renal 2-kidney/1-clip goldblatt hypertensive rat at a dose 10 mg/kg administered orally; type: functional, Artery; conditions: route oral; procedure, shortened: as §2
Rattus norvegicus [6] = assay: Mean aortic base line blood pressure in conscious renal 2-kidney/1-clip goldblatt hypertensive rat at a dose 0.3 mg/kg administered orally; type: functional, Artery; conditions: route oral
Rattus norvegicus [7] = assay: Maximum change in mean aortic blood pressure in conscious renal 2-kidney/1-clip goldblatt hypertensive rat at a dose 30 mg/kg administered orally at 6 h; 4 animals tested; type: functional, Artery; conditions: route oral
Rattus norvegicus [8] = assay: Mean aortic base line blood pressure in conscious renal 2-kidney/1-clip goldblatt hypertensive rat at a dose 0.1 mg/kg administered orally; type: functional, Artery; conditions: route oral; procedure, shortened: as §2
Rattus norvegicus [9] = assay: Maximum change in mean aortic blood pressure in conscious renal 2-kidney/1-clip goldblatt hypertensive rat at a dose 0.3 mg/kg administered orally at 5h; 4 animals tested; type: functional, Artery; conditions: route oral; procedure, shortened: as §2
Rattus norvegicus [10] = assay: Mean aortic base line blood pressure in conscious renal 2-kidney/1-clip goldblatt hypertensive rat at a dose 1.0 mg/kg administered orally; type: functional, Artery; conditions: route oral; procedure, shortened: as §2
Rattus norvegicus [11] = assay: Maximum change in mean aortic blood pressure in conscious renal 2-kidney/1-clip goldblatt hypertensive rat at a dose 0.1 mg/kg administered orally at 10h; 4 animals tested; type: functional, Artery; conditions: route oral; procedure, shortened: as §2
Rattus norvegicus [12] = assay: Maximum change in mean aortic blood pressure in conscious renal 2-kidney/1-clip goldblatt hypertensive rat at a dose 30 mg/kg administered orally at 10h; 4 animals tested; type: functional, Artery; conditions: route oral; procedure, shortened: as §2
Rattus norvegicus [13] = assay: Mean aortic base line blood pressure in conscious renal 2-kidney/1-clip goldblatt hypertensive rat at a dose 3.0 mg/kg administered orally; type: functional, Artery; conditions: route oral
Rattus norvegicus [14] = assay: Maximum change in mean aortic blood pressure in conscious renal 2-kidney/1-clip goldblatt hypertensive rat at a dose 1.0 mg/kg administered orally at 5h; 4 animals tested; type: functional, Artery; conditions: route oral; procedure, shortened: as §2
Rattus norvegicus [15] = assay: Maximum change in mean aortic blood pressure in conscious renal 2-kidney/1-clip goldblatt hypertensive rat at a dose 3.0 mg/kg administered orally at 5h; 4 animals tested; type: functional, Artery; conditions: route oral; procedure, shortened: as §2
Rattus norvegicus [16] = assay: Maximum change in mean aortic blood pressure in conscious renal 2-kidney/1-clip goldblatt hypertensive rat at a dose 0.3 mg/kg administered orally at 8h; 4 animals tested; type: functional, Artery; conditions: route oral; procedure, shortened: as §2
Rattus norvegicus [17] = assay: Maximum change in mean aortic blood pressure in conscious renal 2-kidney/1-clip goldblatt hypertensive rat at a dose 30 mg/kg administered orally at 8h; 4 animals tested; type: functional, Artery; conditions: route oral; procedure, shortened: as §2
Rattus norvegicus [18] = assay: Mean aortic base line blood pressure in conscious renal 2-kidney/1-clip goldblatt hypertensive rat at a dose 3 mg/kg administered orally; type: functional, Artery; conditions: route oral; procedure, shortened: as §2
Rattus norvegicus [19] = assay: Maximum change in mean aortic blood pressure in conscious renal 2-kidney/1-clip goldblatt hypertensive rat at a dose 3 mg/kg administered orally at 6 h; 4 animals tested; type: functional, Artery; conditions: route oral
Rattus norvegicus [20] = assay: Maximum change in mean aortic blood pressure in conscious renal 2-kidney/1-clip goldblatt hypertensive rat at a dose 30 mg/kg administered orally at 6 h; 3 animals tested; type: functional, Artery; conditions: route oral; procedure, shortened: as §1

C1CCC(NC2CCCCC2)CC1.CC(CS)C(=O)N1C(=O)C2CCCCC2C1C(=O)O (configuration not stated)
Mean aortic blood pressure (Rattus norvegicus [1]): -100 mmHg
Mean aortic blood pressure (Rattus norvegicus [2]): 192 mmHg

C1CCC(NC2CCCCC2)CC1.O=C(O)C1C2CCCCC2C(=O)N1C(=O)CCS (configuration not stated)
Mean aortic blood pressure (Rattus norvegicus [1]): -57 mmHg
Mean aortic blood pressure (Rattus norvegicus [2]): 205 mmHg

O=C(O)C1Cc2ccccc2N1C(=O)CCS (configuration not stated)
IC50 [3]: 140 nM

CC(=O)SCC(C)C(=O)N1[C@H](C(=O)O)C[C@@H]2CCCC[C@@H]21 (stereo in doubt; 9a)
IC50 [3]: 160 nM

O=C(O)[C@@H]1C[C@@H]2CCCC[C@@H]2N1C(=O)CCS (stereo in doubt; 8d)
IC50 [3]: 6.4 nM

CCOC(=O)C(CCc1ccccc1)N1C(=O)C2CC3CCCCC3N2C(=O)C1C (configuration not stated)
IC50 [3]: > 100000 nM

CC(=O)SCCC(=O)N1[C@H](C(=O)O)C[C@@H]2CCCC[C@@H]21 (stereo in doubt; 8a)
IC50 [3]: 560 nM

CCOC(=O)C(CCc1ccccc1)NC(C)C(=O)N1[C@H](C(=O)O)C[C@@H]2CCCC[C@@H]21.Cl (stereo in doubt; 11a)
Mean aortic blood pressure (Rattus norvegicus [4]): -72 mmHg
Mean aortic blood pressure (Rattus norvegicus [5]): 197 mmHg
Mean aortic blood pressure (Rattus norvegicus [6]): 191 mmHg
Mean aortic blood pressure (Rattus norvegicus [7]): -102 mmHg
Mean aortic blood pressure (Rattus norvegicus [8]): 185 mmHg
Mean aortic blood pressure (Rattus norvegicus [2]): 185 mmHg
Mean aortic blood pressure (Rattus norvegicus [9]): -73 mmHg
Mean aortic blood pressure (Rattus norvegicus [10]): 190 mmHg
Mean aortic blood pressure (Rattus norvegicus [11]): -52 mmHg

CC(CS)C(=O)N1[C@H](C(=O)O)C[C@@H]2CCCC[C@@H]21 (stereo in doubt; 9c)
Mean aortic blood pressure (Rattus norvegicus [12]): -115 mmHg
Mean aortic blood pressure (Rattus norvegicus [6]): 185 mmHg
Mean aortic blood pressure (Rattus norvegicus [13]): 190 mmHg
Mean aortic blood pressure (Rattus norvegicus [14]): -72 mmHg
Mean aortic blood pressure (Rattus norvegicus [15]): -81 mmHg
Mean aortic blood pressure (Rattus norvegicus [8]): 184 mmHg
Mean aortic blood pressure (Rattus norvegicus [2]; 30 mg/kg): 197 mmHg
Mean aortic blood pressure (Rattus norvegicus [16]): -19 mmHg
IC50 [3]: 7.7 nM
Mean aortic blood pressure (Rattus norvegicus [10]): 178 mmHg

CC(CS)C(=O)N1[C@H](C(=O)O)C[C@@H]2CCCC[C@@H]21 (stereo in doubt; 9d)
IC50 [3]: 1100 nM

O=C(NC(Cc1ccccc1)C(=O)CCC(=O)N1C(C(=O)O)CC2CCCCC21)c1ccccc1 (configuration not stated)
Mean aortic blood pressure (Rattus norvegicus [17]): -27 mmHg
Mean aortic blood pressure (Rattus norvegicus [2]): 169 mmHg
IC50 [3]: 11 nM

CCOC(=O)C(CCc1ccccc1)NC(C)C(=O)N1[C@H](C(=O)O)C[C@@H]2CCCC[C@@H]21.Cl (stereo in doubt; 17a)
Mean aortic blood pressure (Rattus norvegicus [18]): 199 mmHg
Mean aortic blood pressure (Rattus norvegicus [19]): -87 mmHg

C1CCC(NC2CCCCC2)CC1.O=C(O)C1C2CCCCC2CN1C(=O)CCS (configuration not stated)
Mean aortic blood pressure (Rattus norvegicus [20]): -76 mmHg
Mean aortic blood pressure (Rattus norvegicus [2]): 184 mmHg

O=C(O)[C@@H]1CCCN1C(=O)CCS
IC50 [3]: 820 nM

Source: ChEMBL document CHEMBL1123771, “Synthesis and structure-activity relationships of potent new angiotensin converting enzyme inhibitors containing saturated bicyclic amino acids” (J Med Chem, 1987)
